Values after ≈ are worked out from the molar mass of the structure shown.
What was measured:
Type in all cases: functional
Conditions in all cases: read-out: ED50 (the source's name)
A549 = experiment: Cytotoxicity against human A549 cells
Summary of the method: (§1)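 In vitro cytotoxicity against a tumor-cell panel. Panel: KB (nasopharyngeal carcinoma), A-549 (human lung carcinoma), HCT-8 (human colon adenocarcinoma), RPMI-7951 (human melanoma), TE-671 (human medulloblastoma) and P-388 (murine leukemia). The procedure follows published protocols.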

KB = experiment: Cytotoxicity against human KB cells; summary of the method: as §1
RPMI-7951 = experiment: Cytotoxicity against human RPMI7951 cells; summary of the method: as §1
HCT-8 = experiment: Cytotoxicity against human HCT8 cells; summary of the method: as §1
TE-671 = experiment: Cytotoxicity against human TE671 cells; summary of the method: as §1
P388 = experiment: Cytotoxicity against mouse P388 cells; summary of the method: as §1

SMILES	EC50 (A549)	EC50 (KB)	EC50 (RPMI-7951)	EC50 (HCT-8)	EC50 (TE-671)	EC50 (P388)
CC(=O)OC[C@]12[C@H](OC(C)=O)[C@@H](O)[C@@H]3[C@@H](OC(C)=O)[C@@]14O[C@@]3(C)COC(=O)c1cccnc1[C@H](C)[C@H](C)C(=O)O[C@@H]([C@H](OC(=O)c1ccc(=O)n(C)c1)[C@@H]2OC(=O)c1ccccc1)[C@@]4(C)O [EMARGINATINE F]	5.5 µg/mL (≈ 5.99 µM)	0.51 µg/mL (≈ 0.555 µM)	< 0.1 µg/mL	1.29 µg/mL (≈ 1.4 µM)	0.21 µg/mL (≈ 0.229 µM)	0.69 µg/mL (≈ 0.751 µM)
C/C=C(\C)C(=O)O[C@H]1[C@@H](OC(=O)c2ccc(=O)n(C)c2)[C@@H]2OC(=O)[C@@H](C)[C@@H](C)c3ncccc3C(=O)OC[C@]3(C)O[C@@]4([C@H](OC(C)=O)[C@H]3[C@@H](OC(C)=O)[C@@H](OC(C)=O)[C@]14COC(C)=O)[C@]2(C)O [EMARGINATINE G]	> 10 µg/mL	> 10 µg/mL	> 10 µg/mL	> 10 µg/mL	> 10 µg/mL	> 10 µg/mL
